The text below walks through data of publication PMC6067823 (Organic & biomolecular chemistry, 2018).

One may read the IC50 as the midpoint of a concentration-inhibition curve.

Entries after “also recorded” stand apart in the source; their conditions may differ.

For experiment [1], the target named is T1, mouse OR-I7 (Mus musculus, UniProt Q9QWU6).
T1 sequence (Q9QWU6 1-327): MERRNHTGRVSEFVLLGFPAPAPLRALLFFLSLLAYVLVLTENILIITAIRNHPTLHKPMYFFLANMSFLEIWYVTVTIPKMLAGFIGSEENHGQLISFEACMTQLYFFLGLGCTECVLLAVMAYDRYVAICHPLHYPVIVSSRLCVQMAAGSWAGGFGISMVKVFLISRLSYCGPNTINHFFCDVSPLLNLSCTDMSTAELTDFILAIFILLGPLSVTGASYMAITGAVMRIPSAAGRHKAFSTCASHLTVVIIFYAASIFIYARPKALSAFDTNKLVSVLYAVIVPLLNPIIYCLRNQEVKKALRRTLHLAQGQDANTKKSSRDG
Nature of the experiment: Hana3A GloSensor cAMP assay, inhibition of response to co-applied 5 µM octanal. In kind it is cell-based. As to conditions: for Relative antagonist potency within the series, in words: side-by-side comparison, Figs. 3 and 4. (Changes in cAMP serve as a functional read-out for many G protein-coupled receptors.)

A further experiment concerns rat OR-I7. As to conditions: cited from earlier work; for Function at rodent OR-I7 (agonist or antagonist), in words: rat OR-I7, earlier study; for IC50: read-out: IC50 (antagonist, estimated).
Experiment [2] concerns the target T1, mouse OR-I7. Briefly: Hana3A GloSensor cAMP assay, compounds applied alone. Format: cell-based. As to conditions: compound applied alone to Hana3A cells expressing mouse OR-I7. A digest of the protocol:
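Hana3A cells were co-transfected with Rho-tagged mouse OR-I7 (80 ng/well), RTP1S, M3-R and pGloSensor-22F (10 ng/well each). At 18–24 h they were loaded with 2% GloSensor reagent for 2 h. Test compound was applied alone over a concentration range, and luminescence was read every 90 s for 24 min. Signal at 3–7.5 min was summed, baselined and normalized to octanal. Six replicates per plate, mean ± SEM.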

The next experiment has as its system rat ORs. As to conditions: cited from earlier work.

Turning to `CCC1(CC=O)CCCCC1` [Compound 11], on mouse OR-I7 [1] (5 µM octanal), the “Relative antagonist potency within the series, in words” value was “unfavorable”.

For the molecule `CCCCCCC=O` [heptanal], in the experiment on rat OR-I7, the “Function at rodent OR-I7 (agonist or antagonist), in words” value (shortened to “Function at rodent OR-I7”) is listed as “regained their ability to function as agonists”.

Consider `CC(C)=CCC[C@@H](C)CC=O` (racemic) [citronellal], for which, in the experiment with rat OR-I7 (rat OR-I7), the “Agonist activity at rat OR-I7 compared with octanal, in words” value is “almost as good a rat OR-I7 agonist as octanal”.

As for `CCC(C)CC=O` (stereo not shown) [Compound 5], the “Increase in antagonist potency relative to pentanal” value on mouse OR-I7 [1] (from estimated IC50s, 5 µM octanal, Fig. 3) is reported as 5 fold.

On to `CCC1CCC(CC=O)CC1` (stereo not shown) [Compound 4, (4-ethylcyclohexyl)ethanal], for which the “Function at rodent OR-I7” value with rat OR-I7 is on record as “agonists”.

Turning to `CCCCC=O` [Compound 3, Pentanal], the “Function at rodent OR-I7” value with rat OR-I7 is on record as “weak rat OR-I7 antagonist; also recorded: antagonists”. In the experiment on rat OR-I7 (rat OR-I7), the IC50 is 460 µM.

For `CCC(CC)(CC)CC=O` [Compound 8], at mouse OR-I7 [1] (5 µM octanal), the “Relative antagonist potency within the series, in words” value is recorded as “progressively decreased potency”.

As to `O=CCC1CCCCC1` [Compound 2, cyclohexylethanal], on mouse OR-I7 [2], the “Activation of mouse OR-I7 (agonist activity), in words” value is given as “not a mouse OR-I7 agonist”. The “Response to octanal with co-applied compound (antagonism), in words” value at mouse OR-I7 [1] (increasing concentrations co-applied with constant 5 µM octanal) was “reduced in a dose-dependent manner”. For the same molecule, the “Function at rodent OR-I7” value with rat OR-I7 is “antagonists”. In addition, in the experiment on rat OR-I7 (rat OR-I7), the IC50 is 37 µM.

In the case of `CCCCCCCC=O` [Compound 1, octanal], in the experiment with rat ORs, the “Number of rat ORs activated” value is given as 33–55. In addition, the “Function at rodent OR-I7” value with rat OR-I7 was “agonists”.

For the molecule `O=CCC12CC3CC(CC(C3)C1)C2` [Compound 12], at mouse OR-I7 [1] (from estimated IC50s, 5 µM octanal, Fig. 4), the “Antagonist potency weaker than compound 9” value is 3 fold.

Take `CC1(CC=O)CCCCC1` [Compound 10]: at mouse OR-I7 [1] (5 µM octanal), the “Relative antagonist potency within the series, in words” value is reported as “unfavorable”.
